Screening results deposited in PubChem by The Scripps Research Institute Molecular Screening Center.
Many of the other results were omitted from the sample, so hits are more common in it than they were.
RORA inh: inhibitors of human nuclear receptor RORA. actives 0.43% (n = 65,000). P35398. inhibition, % at 10 µM. AID 561. CHO-K1 Gal4-RORA LBD luciferase reporter, luminescence;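 active means inhibition above the mean of all tested compounds plus 3 SD, cut at about 52% in these data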
Target sequence (P35398 whole entry, looked up, the tested form may be a part): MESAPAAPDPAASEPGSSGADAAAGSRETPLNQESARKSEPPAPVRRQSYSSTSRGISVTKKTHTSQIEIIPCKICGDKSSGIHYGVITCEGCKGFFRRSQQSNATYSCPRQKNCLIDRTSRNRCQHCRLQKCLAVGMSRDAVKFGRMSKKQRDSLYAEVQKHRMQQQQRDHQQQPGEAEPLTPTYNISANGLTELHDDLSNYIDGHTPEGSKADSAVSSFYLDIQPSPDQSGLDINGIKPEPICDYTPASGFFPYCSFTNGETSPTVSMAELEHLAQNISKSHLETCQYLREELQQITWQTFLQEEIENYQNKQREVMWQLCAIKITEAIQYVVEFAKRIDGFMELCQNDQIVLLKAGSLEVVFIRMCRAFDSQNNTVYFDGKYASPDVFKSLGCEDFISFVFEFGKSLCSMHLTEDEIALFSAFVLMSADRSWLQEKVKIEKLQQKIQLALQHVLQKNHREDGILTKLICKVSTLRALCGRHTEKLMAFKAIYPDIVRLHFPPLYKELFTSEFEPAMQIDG
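Test system – CHO-K1 Gal4-RORA LBD luciferase reporter cells · Schedule – 20 h at 37 °C · Signal – luminescence from basal luciferase reporter expression · Measure – percent inhibition of basal reporter luminescence, control-normalized · Control set – -RORA mock-transfected DMSO wells 100%, +RORA DMSO wells 0%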
Each line names hits and unclear results; the compound was inactive in the other large screens.

COC(=O)Cn1ncn2c(cc3oc(C)cc32)c1=O	none
O=C(Nc1ccc(N2CCOCC2)c(Cl)c1)c1ccc(Br)o1	none
CCCCCCOc1ccc(OCC(O)CN2C(=O)NC(C)(C)C2=O)cc1 (stereo unspecified)	none
O=C(c1cc2ccccc2o1)c1nc2c(n1O)CCCCC2	none
CCOc1ccc(-c2nnc(SCC(=O)N3CCN(c4ccccc4)CC3)o2)cc1	none
O=C(Nc1nc(-c2ccccc2)cs1)c1cccs1	none
O=C(Nc1ccc(N2CCOCC2)cc1)c1cnsn1	RORA inh 68.8
CCOC(=O)N1CCN(C(=O)CSc2nnc(CNC(=O)c3c(F)cccc3Cl)o2)CC1	none
CCOc1cc(C(=O)CSc2nnc(CNc3ccc(Cl)cc3)o2)ccc1NC(=O)CC	RORA inh 53.5
CC(=O)N1CCc2cc(S(=O)(=O)NC3CCCc4ccccc43)ccc21 (stereo unspecified)	none
COC(=O)Cc1cnc(NC(=O)C2C3CCC(C3)C2C(=O)O)s1 (stereo unspecified)	none
Cc1cccc2c1NC(C)CC2C (stereo unspecified)	none
CCCCOc1ccc(S(=O)(=O)N2CCCCCC2)cc1	none
CC(=O)N1CCc2cc(S(=O)(=O)NCCC3=CCCCC3)ccc21	RORA inh 56.8
CCN(CC)C(=O)COc1ccc(-c2ccccc2)cc1	none
CCCn1nnnc1SCC(=O)N(C(C)C)C(C)C	none
CCOCC(=O)Nc1ccc(S(=O)(=O)Nc2ncccn2)cc1	none
C/C(=C\C(=O)c1ccc(C)o1)Nc1ccc(C(=O)O)cc1C	none
CC1(C)CC(=O)c2cnc(NC(=O)C3CCCC3)nc2C1	none
COc1ccc(-c2nc(CSCC(=O)NCc3ccco3)c(C)o2)cc1	RORA inh 72.2
CCOc1ccc(OCC(=O)Nc2ccc(S(=O)(=O)Nc3cc(C)nc(C)n3)cc2)cc1	none
Cc1ccc(-c2csc3ncnc(Sc4nnc(CN5CCCCCC5=O)o4)c23)cc1	RORA inh 57.4
COc1ccccc1NC(=O)Cn1nc(C(F)(F)F)c2c1CCCC2	none
Cc1cc(C(=O)Nc2ccccn2)no1	none
O=C(Nc1nc(-c2nc3ccccc3s2)cs1)C1CC1	none
CCOC(=O)N1CCC(NC(=O)Cn2ncn3c(cc4sc(CC)cc43)c2=O)CC1	none
O=C(CSc1nnc(COc2cccc3cccnc23)o1)N1CCc2ccccc21	RORA inh 58.8
CN(C)c1nc(N)nc(Cn2ccnc2)n1	none
CCOC(=O)c1c(N)sc(C(=O)Nc2ccc3c(c2)OCO3)c1C	RORA inh 54
COc1cc2c(cc1OC)CN(C(=O)COc1ccc(C)c(C)c1)CC2	none
O=C(Nc1ccc(S(=O)(=O)N2CCCC2)cc1)c1ccc(CN2CCOCC2)cc1	none
CC(=O)OCCN(CCOC(C)=O)c1c(C)[nH]c(=O)[nH]c1=O	none
Cc1ccc(C(=O)/C=C/Nc2ccccn2)cc1	RORA inh 89.6
CCOc1ccc(-c2nc(CSCC(=O)NCCN3CCOCC3)c(C)o2)cc1	RORA inh 71.2
O=C(CSc1nnc(COc2ccc(F)cc2)o1)N1c2ccccc2CCc2ccccc21	none
O=C(NCCc1cccc(F)c1)[C@@H]1CSC2c3ccccc3C(=O)N21 (stereo partly specified)	none
O=C(CSCC(=O)NCc1ccco1)NCc1ccco1	none
Cc1cccn2c(=O)c3cc(C(=O)N4CCN(c5ccccc5)CC4)n(C)c3nc12	none
CCCCOc1ccc(C2(C)CC(=O)NC2=O)cc1 (stereo unspecified)	none
CC12CN3CC(C)(CN(C1)C3c1ccc(Br)cc1)C2 (stereo unspecified)	none
CCOc1ccc(OCc2cccc(C(=O)N3CCOCC3)c2)cc1	RORA inh 77
CCOC(=O)C(C(=O)OCC)C(CC(=O)C1CC1)c1ccccc1 (stereo unspecified)	none
CC1CCN(c2ccc(C(=O)O)cc2N)CC1	none
Cc1ccc(CC(CC(=O)O)C(=O)NC2CCCCC2)cc1 (stereo unspecified)	none
Cc1noc(C(=O)Nc2ccc3c(c2)OCO3)c1Cl	none
COc1ccc(CNC(=O)CS(=O)Cc2nc(-c3ccc(C)cc3)oc2C)cc1 (stereo unspecified)	none
CCC1CCCCN1C(=O)CSc1nc(N)c(NC(=O)c2ccc(OC)c(OC)c2)c(=O)[nH]1 (stereo unspecified)	none
COc1ccc(/C(O)=C2/C(=O)C(=O)N(CCN(C)C)C2c2ccc(F)cc2)cc1Cl (stereo unspecified)	none
Cc1ccc(-c2nc(CS(=O)CC(=O)NCc3ccccc3)c(C)o2)cc1 (stereo unspecified)	none
Cc1ccc(NCc2nnc(SCC(=O)N3CCCc4ccccc43)o2)c(C)c1	none
CCC(=O)Nc1ccc(C(=O)Nc2ccc3c(c2)OCO3)cc1	none
COc1ccc(C(=O)NCC(C)CN(C)C)cc1 (stereo unspecified)	none
O=C(Nc1nccs1)c1ccc(NC(=O)c2ccco2)cc1	none
CN=c1scc(C)n1/N=C/c1ccc(O)cc1O	RORA inh 63
CCOc1ccc(S(=O)(=O)n2cnc3cc(C)c(C)cc32)cc1	RORA inh 66.3
C=CCn1c(CCNC(=O)C(C)(C)C)nc2ccccc21	none
COc1ccc(N2CCN(C(=O)CSc3nnc(CNc4ccccc4)o3)CC2)cc1	none
Cc1cc(C)cc(Nc2ccc(C(=O)O)cc2N)c1	RORA inh 71.1
